Reference: ChEMBL document CHEMBL1145052, “Design and synthesis of novel pyridoxine 5'-phosphonates as potential antiischemic agents” (J Med Chem, 2003)

Assays:
Rattus norvegicus [1] = species on record: Rattus norvegicus; test: Glucose oxidation was measured using [C14] Glucose in perfusing rat heart; type: functional
Outline: (§1)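 Isolated, spontaneously beating rat hearts under aerobic perfusion for 60 min. Test agents perfused at 1 mM, DCA positive control at 3 mM, untreated controls; n = 6 hearts per group. [3H]-palmitate and [14C]-glucose perfused together to measure fatty acid and glucose oxidation simultaneously.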

Rattus norvegicus [2] = species on record: Rattus norvegicus; test: Inhibitory activity against ATP receptor in isolated perfused rat heart
Rattus norvegicus [3] = test: Ability of compound to reduce the infarct size in rat administered via bolus at 0.02 mmol/kg; type: functional
Outline: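 Male Wistar rats, carotid artery and jugular vein cannulated, LAD snare placed, 30 min stabilization. Bolus injection 0.02 mmol/kg given 5 min before LAD occlusion; saline infusion controls. 25 min ischemia, 2 h reperfusion. Area at risk delineated with Evans blue (2% w/v). AR pieces stained with NBT (0.5 mg/mL) for 40 min at 37 °C. Infarct size expressed as % of AR.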

Rattus norvegicus [4] = species on record: Rattus norvegicus; test: Fatty acid oxidation was measured using [3H]- palmitate in perfusing rat heart; type: functional; outline: as §1

| Structure (SMILES) | Activity (Rattus norvegicus [1]) | Activity (Rattus norvegicus [2]) [µM] | Reduction (Rattus norvegicus [3]) [%] | Activity (Rattus norvegicus [4]) |
| --- | --- | --- | --- | --- |
| Cc1ncc(COP(=O)(O)O)c(C=O)c1O [PYRIDOXAL PHOSPHATE ANHYDROUS] | 2253 | 10 | 33 | 398 |
| Cc1ncc(CP(=O)(O)O)c(O)c1O |  |  | 20 |  |
| Cc1ncc2c(c1O)COC2(O)C(F)(F)P(=O)(O)O (centres undefined) | 2339 |  | 46 | 414 |
| Cc1ncc(C(O)P(=O)(O)O)c(O)c1O (centres undefined) |  |  | 19 |  |
